Assay results from different studies.

| SMILES | test system | setting | endpoint | value |
| --- | --- | --- | --- | --- |
| C=CCn1c(=O)c2cnc(Nc3ccc(N4CCN(C)CC4)cc3)nc2n1-c1ccc2c(n1)[C@@](O)(CC)CC2 | mouse, plasma | intravenous, 3 mg/kg | Vd | 3.4 L/kg |
| NCc1cc2c(cc1F)C(=O)N(C1CCC(=O)NC1=O)C2 (centres unmarked) | male CD-1 mouse, plasma | intravenous, 1 mg/kg | Vd | 6.5 L/kg |
| CC(C)(C)c1sc2ncnc(Oc3c(F)cccc3OC(F)(F)F)c2c1-c1ccc(Cl)cc1 | mouse, plasma | intravenous, 1 mg/kg | Vd | 1.3 L/kg |
| COCC(=O)N1CCc2[nH]c3c(Cl)c(Cl)ccc3c2[C@@H]1C | C57BL/6 mouse, blood | intravenous, 1 mg/kg | Vd | 1.23 L/kg |
| Cc1nc2ccc(OCc3ccc(C(F)(F)F)cc3)cc2[nH]1 | male BALB/c mouse, plasma | oral, 10 mg/kg | Vd/F | 7.35 L/kg |
| CN(C)C(=O)c1cc2cnc(Nc3ccc(-c4ccc5c(=O)cc(N6CCOCC6)oc5c4)cc3)nc2n1C1CCCC1.Cl | BALB/c mouse, plasma | oral, 20 mg/kg | Vd/F | 17.7 L/kg |
| OCc1nc2ccc(NCc3ccc(C(F)(F)F)cc3)cc2[nH]1 | male BALB/c mouse, plasma | intravenous, 1 mg/kg | Vd | 4 L/kg |
| O=C1CCC(N2Cc3cc(CO)c(F)cc3C2=O)C(=O)N1 (centres unmarked) | male CD-1 mouse, plasma | intravenous, 1 mg/kg | Vd | 2.8 L/kg |
| CC(C)[C@@H](CS(=O)(=O)C(C)C)N1C(=O)[C@@](C)(CC(=O)O)C[C@H](c2cccc(Cl)c2)[C@H]1c1ccc(Cl)cc1 | FVB mouse, plasma | oral, 20 mg/kg, single dose | Vd/F | 12.2 L/kg |
| CCCC[C@@H](NC(=O)[C@@H](Cc1cn(C(=O)OC)c2ccccc12)NC(=O)[C@H](CC(C)(C)C)NC(=O)N1[C@H](C)CCC[C@@H]1C)C(=O)O | male CD-1 mouse, plasma | intravenous, 3 mg/kg | Vd | 6.6 L/kg |
| C[C@@H]1COCCN1c1cc(=O)n2c(n1)N(Cc1cncc(Cl)c1)[C@H](C(F)(F)F)CC2 | C57BL/6 mouse, plasma | intraperitoneal, 10 mg/kg, single dose | Vd | 7.05 L/kg |
